{"data": "Measurements gathered from unrelated publications", "target": "Phosphatidylinositol 4-phosphate 3-kinase C2 domain-containing subunit beta (PIK3C2B, Homo sapiens, UniProt O00750)", "note": "Compare with care: the assays were run in different laboratories."}
{"SMILES": "CN(C)c1ncc(F)c(-c2cnn3ncccc23)n1", "read-out": "binding", "tested at": "1 µM", "remaining binding [%]": 76}
{"SMILES": "C[C@@H](c1ccc(-n2cnc3c(N)ncnc32)cc1)N1CCc2nn(C)c(Cc3ccccc3)c2C1=O", "read-out": "binding", "technique": "competition with immobilised ligand", "tested at": "0.1 µM", "remaining binding [%]": 87}
{"SMILES": "C[C@H]1CCN(c2nccc(-c3cnn4ncccc34)n2)C1", "read-out": "binding", "tested at": "1 µM", "remaining binding [%]": 91}
{"SMILES": "Cc1nccc(COC(=O)N2C[C@@H]3[C@@H](CNC(=O)c4ccc5[nH]nnc5c4)[C@@H]3C2)n1", "read-out": "cell-free assay", "technique": "competition with immobilised ligand", "tested at": "1 µM", "remaining binding [%]": 97}
{"SMILES": "CC1CCCN1c1nccc(-c2cnn3ncccc23)n1 (stereo not drawn)", "read-out": "binding", "tested at": "1 µM", "remaining binding [%]": 100}
{"SMILES": "COCCOc1nc(-c2ccc(Cl)nc2)nc2c1CN(C(=O)c1ncn3ccccc13)CC2", "read-out": "cell-free assay", "technique": "competition with immobilised ligand", "tested at": "0.1 µM", "remaining binding [%]": 100}
{"SMILES": "CCN1CCN(Cc2ccc(C(=O)Nc3ccc(C)c(Oc4ccc5c(c4)CC(=O)N5)c3)cc2C(F)(F)F)CC1", "read-out": "binding", "technique": "competition with immobilised ligand", "tested at": "1 µM", "remaining binding [%]": 66}
{"SMILES": "N[C@H]1CCN(c2nccc(-c3cnn4ncccc34)n2)C1", "read-out": "binding", "tested at": "1 µM", "remaining binding [%]": 100}
{"SMILES": "O=C(NCC1CCOCC1)c1n[nH]cc1NC(=O)c1c(F)cccc1F", "read-out": "binding", "technique": "competition with immobilised ligand", "tested at": "1 µM", "remaining binding [%]": 100}
{"SMILES": "CCS(=O)(=O)c1cc2cc(C[C@@](O)(CC(C)(C)c3ccc(F)cc3C(N)=O)C(F)(F)F)[nH]c2cn1", "read-out": "cell-free assay", "technique": "competition with immobilised ligand", "tested at": "1 µM", "remaining binding [%]": 86}
{"SMILES": "O=C(c1ccc(Nc2ncc(Cl)c(-c3ccc(Cl)s3)n2)cc1)N1CCC(N2CCCC2)CC1", "read-out": "binding", "technique": "competition with immobilised ligand", "tested at": "1 µM", "remaining binding [%]": 98}
{"SMILES": "Nc1cnc(N2CCc3cc(S(=O)(=O)Nc4c(F)cc(Cl)cc4F)cc(N4CCCC4=O)c32)nc1", "read-out": "cell-free assay", "technique": "competition with immobilised ligand", "tested at": "1 µM", "remaining binding [%]": 83}
{"SMILES": "COc1ccnn2ncc(-c3ccnc(N(C)C)n3)c12", "read-out": "binding", "tested at": "1 µM", "remaining binding [%]": 100}
{"SMILES": "O=C(c1ccc(Nc2nccc(-c3cc4ccccc4s3)n2)cc1)N1CCC(N2CCCC2)CC1", "read-out": "binding", "technique": "competition with immobilised ligand", "tested at": "1 µM", "remaining binding [%]": 99}
{"SMILES": "CN(c1ccnc(CNc2nc(Nc3ccc4c(c3)CC(=O)N4)ncc2C(F)(F)F)n1)S(C)(=O)=O", "read-out": "cell-free assay", "technique": "competition with immobilised ligand", "tested at": "1 µM", "remaining binding [%]": 79}
{"SMILES": "O=C(NCCCN1CCOCC1)c1ccc(Nc2nccc(-c3cc4ccccc4s3)n2)cc1", "read-out": "binding", "technique": "competition with immobilised ligand", "tested at": "1 µM", "remaining binding [%]": 92}
{"SMILES": "c1cnn2ncc(-c3ccnc(N4CCC45COC5)n3)c2c1", "read-out": "binding", "tested at": "1 µM", "remaining binding [%]": 82}
{"SMILES": "C=CC(=O)N1CCC(C(=O)NCC(=O)N2CCN(c3nc(-c4cnc(N)nc4C(F)F)nc(N4CCOCC4)n3)CC2)CC1", "read-out": "binding", "technique": "competition with immobilised ligand", "tested at": "1 µM", "remaining binding [%]": 21}
{"SMILES": "COc1cnc(Nc2cccc(S(N)(=O)=O)c2)nc1N1CCN(c2ccccc2)C(=O)C1", "read-out": "binding", "technique": "competition with immobilised ligand", "tested at": "1 µM", "remaining binding [%]": 97}
{"SMILES": "O=S(=O)(NC1CCC(c2cc(F)ccc2F)(S(=O)(=O)c2ccc(Cl)cc2)CC1)C(F)(F)F (stereo not drawn)", "read-out": "cell-free assay", "technique": "competition with immobilised ligand", "tested at": "1 µM", "remaining binding [%]": 100}
{"SMILES": "Nc1ncc2c(n1)-c1c([nH]c3ccc(C#CC4CC4)cc13)CCCC2", "read-out": "binding", "technique": "competition with immobilised ligand", "tested at": "1 µM", "remaining binding [%]": 89}
{"SMILES": "c1cncc(-c2cccc(Nc3nccc(NC4CCCCC4)n3)c2)c1", "read-out": "binding", "technique": "competition with immobilised ligand", "tested at": "10 µM", "remaining binding [%]": 81}
{"SMILES": "O=C(Nc1cccnn1)N1CCC(=Cc2cccc(Oc3ccc(C(F)(F)F)cn3)c2)CC1", "read-out": "cell-free assay", "technique": "competition with immobilised ligand", "tested at": "1 µM", "remaining binding [%]": 91}
{"SMILES": "CN(C)c1nccc(-c2cnc3ncccn23)n1", "read-out": "binding", "tested at": "1 µM", "remaining binding [%]": 57}
